Experimental data: ChEMBL document CHEMBL2040844, “Anthranilic acid-based diamides derivatives incorporating aryl-isoxazoline pharmacophore as potential anticancer agents: design, synthesis and biological evaluation” (Eur J Med Chem, 2012)

How the values were obtained:
MCF7 [1] = assay: Cytotoxicity against human MCF7 cells after 72 hrs by MTT assay; format: functional, cell-based; conditions: MCF7, 72 h
Method in brief: (§1)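 MTT assay. Cells were seeded at 2 × 10⁴ per well, grown to subconfluence, then exposed to serial dilutions of compound in test medium for 72 h at 37 °C in humidified 5% CO₂. MTT was added for 4 h, formazan was dissolved in DMSO, and absorbance was read at 570 nm. IC50 values were derived from dose-response. Triplicate wells, three independent experiments; 5-FU served as positive control.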

NCI-H460 [2] = assay: Growth inhibition of human NCI-H460 cells at 40 ug/ml after 72 hrs by MTT assay; format: functional; conditions: NCI-H460, 72 h, read-out: GI
Method in brief: (§2)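 Single-concentration screen at 40 µg/mL, reported as % cell growth inhibition. Cells were seeded at 2 × 10⁴ per well, grown to subconfluence, then treated for 72 h at 37 °C in humidified 5% CO₂. MTT was added for 4 h, formazan was dissolved in DMSO, and absorbance was read at 570 nm. Triplicate wells, three independent experiments; 5-FU served as positive control.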

BGC-823 [3] = assay: Cytotoxicity against human BGC823 cells after 72 hrs by MTT assay; format: functional, cell-based; conditions: for IC50: BGC-823, 72 h; method in brief: as §1
HepG2 [4] = assay: Growth inhibition of human HepG2 cells at 40 ug/ml after 72 hrs by MTT assay; format: functional; conditions: HepG2, 72 h, read-out: GI; method in brief: as §2
NCI-H460 [5] = assay: Cytotoxicity against human NCI-H460 cells after 72 hrs by MTT assay; format: functional, cell-based; conditions: NCI-H460, 72 h; method in brief: as §1
SGC-7901 [6] = assay: Growth inhibition of human SGC7901 cells at 40 ug/ml after 72 hrs by MTT assay; format: functional; conditions: SGC-7901, 72 h, read-out: GI; method in brief: as §2
MCF7 [7] = assay: Growth inhibition of human MCF7 cells at 40 ug/ml after 72 hrs by MTT assay; format: functional; conditions: MCF7, 72 h, read-out: GI; method in brief: as §2
BGC-823 [8] = assay: Growth inhibition of human BGC823 cells at 40 ug/ml after 72 hrs by MTT assay; format: functional; conditions: BGC-823, 72 h, read-out: GI; method in brief: as §2
SGC-7901 [9] = assay: Cytotoxicity against human SGC7901 cells after 72 hrs by MTT assay; format: functional, cell-based; conditions: SGC-7901, 72 h; method in brief: as §1
HepG2 [10] = assay: Cytotoxicity against human HepG2 cells after 72 hrs by MTT assay; format: functional, cell-based; conditions: for IC50: HepG2, 72 h; method in brief: as §1

SMILES | IC50 (MCF7 [1]) [µM] | inhibition of growth at 40 µg/mL (NCI-H460 [2]) [%] | IC50 (BGC-823 [3]) [µM] | inhibition of growth at 40 µg/mL (HepG2 [4]) [%] | IC50 (NCI-H460 [5]) [µM] | inhibition of growth at 40 µg/mL (SGC-7901 [6]) [%] | inhibition of growth at 40 µg/mL (MCF7 [7]) [%] | inhibition of growth at 40 µg/mL (BGC-823 [8]) [%] | IC50 (SGC-7901 [9]) [µM] | IC50 (HepG2 [10]) [µM] | Activity (BGC-823 [3]) | Activity (HepG2 [10])
CCCNC(=O)c1cc(Cl)cc(C)c1NC(=O)C1CC(c2ccc(F)cc2)=NO1 (centres undefined) | > 100 | 20 | > 100 | 29.1 | > 100 | 30.5 | 33 | 23.5 | > 100 | > 100 |  | 
CC(C)NC(=O)c1ccccc1NC(=O)C1CC(c2ccc(F)cc2)=NO1 (centres undefined) |  | 0 |  | 0 |  | 10.3 | 0 | 21.5 |  |  |  | 
COc1cc(C2=NOC(C(=O)Nc3c(C)cc(Cl)cc3C(=O)NC(C)C)C2)cc(OC)c1OC (centres undefined) |  | 0.5 |  | 12.9 |  | 0 | 9.1 | 11.7 |  |  |  | 
CNC(=O)c1ccccc1NC(=O)C1CC(c2cc(OC)c(OC)c(OC)c2)=NO1 (centres undefined) |  | 0 |  | 31.4 |  | 12 | 9.1 | 20.8 |  |  |  | 
CCN(CC)C(=O)c1cc(Cl)cc(C)c1NC(=O)C1CC(c2ccc(Cl)cc2)=NO1 (centres undefined) | 34.5 | 63.5 | 36.5 | 59.2 | 37.5 | 76.3 | 62.1 | 59.6 | 37.4 | 37.7 | Dose-dependent effect | Dose-dependent effect
O=c1[nH]cc(F)c(=O)[nH]1 [FLUOROURACIL] | 12.5 | 89.7 | 4.5 | 81.3 | 2.4 | 80.8 | 80.4 | 85.7 | 6.3 | 4.8 |  | 
CC(C)NC(=O)c1ccccc1NC(=O)C1CC(c2ccc(Cl)cc2)=NO1 (centres undefined) |  | 0 |  | 5.5 |  | 13.6 | 0 | 14.6 |  |  |  | 
CCN(CC)C(=O)c1cc(Cl)cc(C)c1NC(=O)C1CC(c2cc(OC)c(OC)c(OC)c2)=NO1 (centres undefined) |  | 0 |  | 28.6 |  | 28.3 | 23.5 | 27.8 |  |  |  | 
CNC(=O)c1ccccc1NC(=O)C1CC(c2ccc(Cl)cc2)=NO1 (centres undefined) |  | 5.7 |  | 50.6 |  | 7.8 | 16.5 | 13.3 |  |  |  | 
Cc1cc(Cl)cc2c(=O)oc(C3CC(c4ccc(Cl)cc4)=NO3)nc12 (centres undefined) | 68.7 | 58.1 | 54.4 | 52.4 | 41.9 | 35.6 | 37.7 | 31.5 | 68.8 | 43.6 |  | 
COc1cc(C2=NOC(c3nc4c(C)cc(Cl)cc4c(=O)o3)C2)cc(OC)c1OC (centres undefined) | > 100 | 0 | > 100 | 16.5 | > 100 | 0 | 12.4 | 0 | > 100 | > 100 |  | 
Cc1cc(Cl)cc(C(=O)NC2CCCCC2)c1NC(=O)C1CC(c2ccc(F)cc2)=NO1 (centres undefined) |  | 33.3 |  | 10 |  | 15.6 | 24.8 | 34.3 |  |  |  | 
CCN(CC)C(=O)c1cc(Cl)cc(C)c1NC(=O)C1CC(c2ccc(F)cc2)=NO1 (centres undefined) | > 100 | 10 | > 100 | 18.2 | > 100 | 15.8 | 14.4 | 36.4 | > 100 | > 100 |  | 
CNC(=O)c1cc(Cl)cc(C)c1NC(=O)C1CC(c2ccc(Cl)cc2)=NO1 (centres undefined) | > 100 | 0 | > 100 | 18.7 | > 100 | 24.6 | 22.6 | 13.2 | > 100 | > 100 |  | 
CNC(=O)c1cc(Cl)cc(C)c1NC(=O)C1CC(c2cc(OC)c(OC)c(OC)c2)=NO1 (centres undefined) | > 100 | 5.5 | 54.1 | 30.6 | > 100 | 27.3 | 26.1 | 34.1 | 65.5 | 67.6 |  | 
Cc1cc(Cl)cc(C(=O)NC2CCCCC2)c1NC(=O)C1CC(c2ccc(Cl)cc2)=NO1 (centres undefined) |  | 15.1 |  | 15.6 |  | 3.1 | 9.6 | 18.3 |  |  |  | 
COc1cc(C2=NOC(C(=O)Nc3c(C)cc(Cl)cc3C(=O)NC3CCCCC3)C2)cc(OC)c1OC (centres undefined) | 22.4 | 74 | 23.3 | 64 | 24.7 | 60.2 | 62.7 | 69.7 | 36.8 | 34.8 | Dose-dependent effect | Dose-dependent effect
Cc1cc(Cl)cc2c(=O)oc(C3CC(c4ccc(F)cc4)=NO3)nc12 (centres undefined) | 51.9 | 64.6 | 34.9 | 38.9 | 35.8 | 42.7 | 54.7 | 72.1 | 53.4 | 53.4 |  | 
CCCNC(=O)c1cc(Cl)cc(C)c1NC(=O)C1CC(c2cc(OC)c(OC)c(OC)c2)=NO1 (centres undefined) | > 100 | 9.5 | > 100 | 21.1 | > 100 | 15.4 | 29.1 | 28 | > 100 | > 100 |  | 
COc1cc(C2=NOC(C(=O)Nc3ccccc3C(=O)NC(C)C)C2)cc(OC)c1OC (centres undefined) |  | 0 |  | 11.7 |  | 0 | 0 | 0 |  |  |  | 
Cc1cc(Cl)cc(C(=O)NC(C)C)c1NC(=O)C1CC(c2ccc(Cl)cc2)=NO1 (centres undefined) |  | 10.3 |  | 12.3 |  | 24.2 | 3.9 | 38.7 |  |  |  | 
Cc1cc(Cl)cc(C(=O)Nc2ccccc2)c1NC(=O)C1CC(c2ccc(F)cc2)=NO1 (centres undefined) |  | 0 |  | 5.1 |  | 11.6 | 17 | 26.4 |  |  |  | 
CCCNC(=O)c1cc(Cl)cc(C)c1NC(=O)C1CC(c2ccc(Cl)cc2)=NO1 (centres undefined) |  | 13.6 |  | 16.7 |  | 14.7 | 22.2 | 24.5 |  |  |  | 
CNC(=O)c1ccccc1NC(=O)C1CC(c2ccc(F)cc2)=NO1 (centres undefined) |  | 0 |  | 9.1 |  | 0 | 0 | 21.4 |  |  |  | 
Cc1cc(Cl)cc(C(=O)NC(C)C)c1NC(=O)C1CC(c2ccc(F)cc2)=NO1 (centres undefined) |  | 0 |  | 13.6 |  | 17.2 | 4.8 | 0 |  |  |  | 
CNC(=O)c1cc(Cl)cc(C)c1NC(=O)C1CC(c2ccc(F)cc2)=NO1 (centres undefined) | > 100 | 42.9 | > 100 | 26.7 | 50.3 | 12.8 | 40.8 | 14.6 | > 100 | > 100 |  | 
